Publication PMC3581696 (The Journal of General Physiology, 2013)

Columns and labels:
[1] = target: T1, mEAG1 Δ821–989 channels (Mus musculus, UniProt Q60603); test: Inside-out patch-clamp of post-CNBHD deletion mutant channels; format: cell-based; conditions: with 30 µM fisetin
T1 sequence (Q60603 1-820): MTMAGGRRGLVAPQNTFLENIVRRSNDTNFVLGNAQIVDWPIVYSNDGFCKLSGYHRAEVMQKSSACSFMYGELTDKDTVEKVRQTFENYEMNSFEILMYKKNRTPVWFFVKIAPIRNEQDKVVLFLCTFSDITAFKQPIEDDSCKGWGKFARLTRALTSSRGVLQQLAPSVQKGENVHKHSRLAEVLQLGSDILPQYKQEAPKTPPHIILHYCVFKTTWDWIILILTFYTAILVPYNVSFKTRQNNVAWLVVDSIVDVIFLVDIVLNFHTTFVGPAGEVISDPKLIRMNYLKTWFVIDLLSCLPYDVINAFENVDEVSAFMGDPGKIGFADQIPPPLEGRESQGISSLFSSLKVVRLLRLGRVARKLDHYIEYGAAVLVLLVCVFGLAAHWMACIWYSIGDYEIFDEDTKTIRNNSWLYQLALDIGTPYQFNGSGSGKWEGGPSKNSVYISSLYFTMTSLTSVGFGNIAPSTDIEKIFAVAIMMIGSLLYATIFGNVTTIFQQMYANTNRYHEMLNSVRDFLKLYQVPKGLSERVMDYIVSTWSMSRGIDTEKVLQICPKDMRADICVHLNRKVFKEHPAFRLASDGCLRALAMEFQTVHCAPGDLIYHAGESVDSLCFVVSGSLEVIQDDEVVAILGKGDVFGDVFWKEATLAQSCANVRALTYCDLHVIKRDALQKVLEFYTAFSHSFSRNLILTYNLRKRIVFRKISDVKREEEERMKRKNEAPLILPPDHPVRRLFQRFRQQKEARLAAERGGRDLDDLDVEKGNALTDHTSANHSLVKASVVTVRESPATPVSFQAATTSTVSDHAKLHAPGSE
In short: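 mEAG1 mutant cRNA was injected into defolliculated Xenopus oocytes, and the vitelline membrane was removed. Inside-out patches were bathed in symmetric 130 mM KCl, 10 mM HEPES, 0.2 mM EDTA, pH 7.2, holding at −100 mV. Steps of 0.1 s from −140 to +50 mV (10-mV increments) were followed by −120 mV tails, without or with 30 µM flavonoid. Peak tails were normalized and Boltzmann-fitted. Deactivation time constant came from single-exponential fits of the −120 mV tail after +50 mV; two-tailed t test.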

[2] = target: T2, purified C-linker/CNBHD of mEAG1 channels (Mus musculus, UniProt Q60603); test: Tryptophan-to-flavonoid FRET binding assay; conditions: 100 µM flavonoid; 4 µM protein
T2 sequence (Q60603 505-702): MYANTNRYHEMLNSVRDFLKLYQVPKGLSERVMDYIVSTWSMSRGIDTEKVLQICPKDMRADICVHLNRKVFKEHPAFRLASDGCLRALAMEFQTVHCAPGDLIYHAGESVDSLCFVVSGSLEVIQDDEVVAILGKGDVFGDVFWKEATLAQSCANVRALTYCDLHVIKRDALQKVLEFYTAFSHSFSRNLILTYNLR

[3] = target: T3, mEAG1 Δ2–173 channels (Mus musculus, UniProt Q60603); test: Inside-out patch-clamp of amino-terminal deletion mutant channels; format: cell-based
T3 sequence (Q60603 with tags, fused parts or gaps): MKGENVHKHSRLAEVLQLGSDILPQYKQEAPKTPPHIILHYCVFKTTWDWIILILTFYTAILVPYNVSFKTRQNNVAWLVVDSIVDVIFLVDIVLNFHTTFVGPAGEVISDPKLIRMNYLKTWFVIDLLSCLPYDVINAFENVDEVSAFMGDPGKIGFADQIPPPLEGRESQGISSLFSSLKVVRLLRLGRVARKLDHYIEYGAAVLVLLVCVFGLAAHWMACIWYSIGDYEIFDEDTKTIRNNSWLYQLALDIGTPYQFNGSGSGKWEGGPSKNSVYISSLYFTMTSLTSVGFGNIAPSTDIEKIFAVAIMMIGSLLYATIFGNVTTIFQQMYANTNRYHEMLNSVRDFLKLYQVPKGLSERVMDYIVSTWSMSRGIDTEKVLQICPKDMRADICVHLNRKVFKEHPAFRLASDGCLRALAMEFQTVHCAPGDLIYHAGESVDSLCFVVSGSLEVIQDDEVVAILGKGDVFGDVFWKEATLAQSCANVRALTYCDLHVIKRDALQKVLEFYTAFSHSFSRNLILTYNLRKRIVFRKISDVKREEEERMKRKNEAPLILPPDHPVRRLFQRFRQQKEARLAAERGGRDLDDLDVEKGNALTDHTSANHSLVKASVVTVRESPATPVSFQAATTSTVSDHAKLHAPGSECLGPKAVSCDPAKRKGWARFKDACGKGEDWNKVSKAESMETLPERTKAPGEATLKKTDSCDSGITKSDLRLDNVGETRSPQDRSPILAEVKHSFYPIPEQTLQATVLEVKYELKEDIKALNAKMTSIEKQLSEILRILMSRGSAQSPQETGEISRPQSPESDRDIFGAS
In short: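 Δ2–173 mEAG1 was expressed in Xenopus oocytes and recorded in inside-out patches in symmetric 130 mM KCl/HEPES/EDTA, pH 7.2, held at −100 mV. Steps of 3 s from −100 to +100 mV (20-mV increments) returned to −100 mV for 1 s, with 0 or 30 µM flavonoid. Conductance–voltage data were fit with a product of two Boltzmann functions, with inactivation parameters and activation slope held fixed. The −100 mV tail after a step to −40 mV was fit with a single exponential.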

rate (time constant) of deactivation ([1]; at −120 mV, 3.4 ± 0.7 ms without, n = 4): 6.7 ± 2.2 ms
time constant of deactivation (tail currents of Fig. 5 F) ([1]; tail at −120 mV after step to +50 mV, 5.2 ms without): 13.4 ms
V1/2 (Boltzmann fit of the averaged conductance–voltage relationship) ([1]; −31.9 mV without, Fig. 5 E): −50.6 mV
V1/2 of the conductance–voltage relationship ([1]; −36.4 ± 2.5 mV without, n = 4): −51.1 ± 6.0 mV
decrease of peak fluorescence intensity of the C-linker/CNBHD at 341 nm [2]: 27%
increase of peak conductance after a step to −40 mV ([3]; 30 µM fisetin, average): 1.7 fold
time constant of deactivation ([3]; with 30 µM fisetin, after a step to −40 mV, 117 ± 1 ms without, n = 3): 375 ± 36 ms
time constant of deactivation (tail currents of Fig. 5 C) ([3]; with 30 µM fisetin, tail at −100 mV after step to −40 mV, 116 ms without): 239 ms
SMILES: O=c1c(O)c(-c2ccc(O)c(O)c2)oc2cc(O)ccc12 [Fisetin, 2-(3,4-dihydroxyphenyl)-3,7-dihydroxychromen-4-one]
